Results from ChEMBL document CHEMBL2150921, “Synthesis, structure-activity relationships, and docking studies of N-phenylarylformamide derivatives (PAFAs) as non-nucleoside HIV reverse transcriptase inhibitors” (Eur J Med Chem, 2012).

Tests used:
C8166 = experiment: Cytotoxicity against human C8166 cells assessed as decrease in cell viability by MTT assay; type: functional
How it was run: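 Uninfected C8166 cells exposed to compound; viability read by MTT colorimetric assay at A570/630. CC50, the concentration reducing viable cells by 50%, taken from dose-response curve. Mean of at least two separate experiments.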

[1] = tested on: Human immunodeficiency virus 1; experiment: Antiviral activity against wild type HIV1 3B infected in human C8166 cells assessed as protection against virus-induced cytopathic effect after 3 days by syncytium reduction assay; type: functional, organism-based; details: Human immunodeficiency virus 1, 3B, C8166, 72 h
How it was run: (§1)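 C8166 cells (4 × 10⁵/mL) infected at MOI 0.06 in presence of graded compound concentrations; AZT and GW678248 as drug controls. After 3 days culture, syncytia (multinucleated giant cells) counted under inverted microscope; EC50 taken as concentration blocking 50% syncytium formation. Mean of at least two separate experiments.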

[2] = tested on: Human immunodeficiency virus 1; experiment: Antiviral activity against HIV1 A17 harbouring RT K103N/Y181C mutant infected in human C8166 cells assessed as protection against virus-induced cytopathic effect after 3 days by syncytium reduction assay; type: functional, organism-based; details: Human immunodeficiency virus 1, A17, C8166, 72 h
How it was run: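 C8166 cells (4 × 10⁵/mL) infected at M.O.I 0.06 in the presence of various compound concentrations; cultured 3 days, syncytia (multinucleated giant cells) scored under inverted microscope; EC50 = concentration blocking syncytia formation by 50%. AZT and GW678248 as drug controls. Mean of at least two separate experiments.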

[3] = Therapeutic index, ratio of CC50 for human C8166 cells to EC50 for HIV1 A17 harbouring RT K103N/Y181C mutant infected in human C8166 cells; type: cell-based; details: read-out: Ratio CC50/EC50
How it was run: (§2)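 CC50 from MTT assay on uninfected C8166 cells (A570/630, dose-response curve, 50% viable cell reduction) divided by EC50 from 3-day syncytium reduction assay in C8166 cells (4 × 10⁵/mL) infected at M.O.I 0.06; syncytia scored microscopically. Values are means of at least two separate experiments.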

[4] = target: Human immunodeficiency virus type 1 reverse transcriptase (Human immunodeficiency virus 1, UniProt Q72547); experiment: Inhibition of wild type HIV1 reverse transcriptase activity using poly (rA)/oligo (dT)15 homopolymer template after 1 hr by ELISA
How it was run: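 Wild-type RT; oligo(dT) immobilized on plates, poly(rA) template, biotin-11-dUTP incorporation. Reaction: 50 mM Tris-HCl pH 8.3, 3 mM MgCl2, 75 mM KCl, 5 mM DTT, 0.13 mg/mL BSA, […]; 37 °C, 1 h. Detection by streptavidin-alkaline phosphatase and PNPP (30 min, 37 °C), stopped with 0.5 M NaOH.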

[5] = tested on: Human immunodeficiency virus 2; experiment: Antiviral activity against HIV2 ROD infected in human C8166 cells assessed as protection against virus-induced cytopathic effect after 3 days by syncytium reduction assay; type: functional, organism-based; details: Human immunodeficiency virus 2, ISOLATE ROD, C8166, 72 h; how it was run: as §1
[6] = Therapeutic index, ratio of CC50 for human C8166 cells to EC50 for wild type HIV1 3B infected in human C8166 cells; type: cell-based; details: C8166 cells infected with wild type HIV1 3B, read-out: Ratio CC50/EC50; how it was run: as §2

Row | SMILES | CC50 (C8166) | EC50 [1] | EC50 [2] | selectivity ratio [3] | IC50 [4] | EC50 [5] | selectivity ratio [6]
1 | Cc1cc(S(N)(=O)=O)ccc1NC(=O)COc1ccc(Cl)cc1C(=O)c1cc(Cl)cc(C#N)c1 | > 387 µM | 0.000103 µM | 0.00028 µM | > 1.37e+06 | 0.00269 µM | – | –
2 | Cc1cc(S(N)(=O)=O)ccc1NC(=O)COc1ccc(Cl)cc1NC(=O)c1cccc(Cl)c1 | 59.7 µM | 0.00319 µM | 1.49 µM | 39.9 | – | 52.5 µM | 18700
3 | Cc1cc(S(N)(=O)=O)ccc1NC(=O)COc1ccc(Cl)cc1NC(=O)c1ccccc1 | 207 µM | 0.00367 µM | 1.59 µM | 130 | – | 72.1 µM | 56500
4 | Cc1cc(S(N)(=O)=O)ccc1NC(=O)COc1ccc(Cl)cc1NC(=O)c1ccccc1C | 67.3 µM | 0.0179 µM | 2.29 µM | 29.4 | – | 55.5 µM | 3750
5 | Cc1cccc(C(=O)Nc2cc(Cl)ccc2OCC(=O)Nc2ccc(S(N)(=O)=O)cc2C)c1 | 52.9 µM | 0.00146 µM | 0.46 µM | 115 | – | 29.6 µM | 36200
6 | Cc1ccc(C(=O)Nc2cc(Cl)ccc2OCC(=O)Nc2ccc(S(N)(=O)=O)cc2C)cc1 | 54.2 µM | 0.0051 µM | 0.93 µM | 58.2 | – | 57.3 µM | 10600
7 | Cc1cc(S(N)(=O)=O)ccc1NC(=O)COc1ccc(Cl)cc1NC(=O)c1cccc(F)c1 | 243 µM | 0.00353 µM | 1.02 µM | 239 | – | 186 µM | 68800
8 | Cc1cc(S(N)(=O)=O)ccc1NC(=O)COc1ccc(Cl)cc1NC(=O)c1ccccc1[N+](=O)[O-] | 54.8 µM | 0.0003 µM | 0.29 µM | 188 | – | 11.8 µM | 185000
9 | Cc1cc(S(N)(=O)=O)ccc1NC(=O)COc1ccc(Cl)cc1NC(=O)c1cccc([N+](=O)[O-])c1 | 58.8 µM | 0.00066 µM | 0.46 µM | 128 | – | 36.1 µM | 89400
10 | Cc1cc(S(N)(=O)=O)ccc1NC(=O)COc1ccc(Cl)cc1NC(=O)c1cccc(C(F)(F)F)c1 | 124 µM | 1.51 µM | 52.9 µM | 2.34 | – | 81.3 µM | 82
11 | COc1ccc(C(=O)Nc2cc(Cl)ccc2OCC(=O)Nc2ccc(S(N)(=O)=O)cc2C)cc1 | 69.5 µM | 0.204 µM | 18.1 µM | 3.85 | – | 58.8 µM | 340
12 | Cc1ccc(C(=O)Nc2cc(Cl)ccc2OCC(=O)Nc2ccc(S(N)(=O)=O)cc2C)c(C)c1 | 47.6 µM | 0.00056 µM | 0.09 µM | 543 | – | 41.4 µM | 85300
13 | Cc1ccc(C)c(C(=O)Nc2cc(Cl)ccc2OCC(=O)Nc2ccc(S(N)(=O)=O)cc2C)c1 | 79.7 µM | 0.00037 µM | 0.14 µM | 560 | – | 27.7 µM | 213000
14 | Cc1ccc(C(=O)Nc2cc(Cl)ccc2OCC(=O)Nc2ccc(S(N)(=O)=O)cc2C)cc1C | 84.1 µM | 0.00032 µM | 0.1 µM | 836 | 0.00114 µM | 4.37 µM | 261000
15 | Cc1cc(C)cc(C(=O)Nc2cc(Cl)ccc2OCC(=O)Nc2ccc(S(N)(=O)=O)cc2C)c1 | 36.5 µM | 0.00116 µM | 0.33 µM | 110 | – | 25.9 µM | 31300
16 | Cc1cc(S(N)(=O)=O)ccc1NC(=O)COc1ccc(Cl)cc1NC(=O)c1ccc(Cl)cc1Cl | 61.1 µM | 0.00297 µM | 0.33 µM | 187 | – | 14.4 µM | 20600
17 | Cc1cc(S(N)(=O)=O)ccc1NC(=O)COc1ccc(Cl)cc1NC(=O)c1cc(Cl)ccc1Cl | 42.1 µM | 0.00234 µM | 0.42 µM | 100 | – | 21.6 µM | 18000
18 | Cc1cc(S(N)(=O)=O)ccc1NC(=O)COc1ccc(Cl)cc1NC(=O)c1ccc(Cl)c(Cl)c1 | 158 µM | 0.0514 µM | 1.14 µM | 138 | – | 55.5 µM | 3060
19 | Cc1cc(S(N)(=O)=O)ccc1NC(=O)COc1ccc(Cl)cc1NC(=O)c1cc(Cl)cc(Cl)c1 | 72.4 µM | 0.00027 µM | 0.27 µM | 268 | – | 18 µM | 271000
20 | Cc1cc(S(N)(=O)=O)ccc1NC(=O)COc1ccc(Cl)cc1NC(=O)c1cc(Cl)cc(Br)c1 | 114 µM | 3.09 µM | 27.8 µM | 4.11 | – | 61.5 µM | 37
21 | Cc1cc(S(N)(=O)=O)ccc1NC(=O)COc1ccc(Cl)cc1NC(=O)c1cc(Br)cc(Br)c1 | 89.7 µM | 0.0459 µM | 1.39 µM | 64.7 | – | 56.5 µM | 1950
22 | Cc1cc(S(N)(=O)=O)ccc1NC(=O)COc1ccc(Cl)cc1NC(=O)c1cc(Cl)cc(C#N)c1 | 131 µM | 0.00096 µM | 0.29 µM | 454 | 0.00205 µM | 23.2 µM | 136000
23 | Cc1cc(S(N)(=O)=O)ccc1NC(=O)COc1ccc(Cl)cc1NC(=O)/C=C/c1ccccc1 | 163 µM | 95.4 µM | 154 µM | 1.06 | – | 77.5 µM | 2
24 | Cc1cc(S(N)(=O)=O)ccc1NC(=O)COc1ccc(Cl)cc1NC(=O)Cc1c(Cl)cccc1Cl | > 359 µM | 249 µM | 241 µM | > 1.49 | – | 160 µM | > 2
25 | Cc1cc(S(N)(=O)=O)ccc1NC(=O)COc1ccc(Cl)cc1NC(=O)c1cccc2ccccc12 | > 382 µM | 0.109 µM | 21.5 µM | > 17.7 | – | 97.7 µM | > 3500
26 | Cc1cc(S(N)(=O)=O)ccc1NC(=O)COc1ccc(Cl)cc1NC(=O)c1ccc2ccccc2c1 | 37.6 µM | 0.101 µM | 8.91 µM | 4.22 | – | 31.6 µM | 373
27 | Cc1cn([C@H]2C[C@H](N=[N+]=[N-])[C@@H](CO)O2)c(=O)[nH]c1=O [ZIDOVUDINE] | 4910 µM | – | – | 216000 | – | – | 422000
